Screening data: PubChem, Sanford-Burnham Center for Chemical Genomics
Scp1 inh = inhibitors of human Scp-1 phosphatase; Recombinant Scp1, phosphopeptide, malachite green phosphate absorbance; inhibition, % at 20 µM; actives 0.88% (n = 340,000); AID 493091;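 active = inhibition above about 50% at 20 µM, limit read from the data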
Target sequence (Q9GZU7 76-261 limits assumed): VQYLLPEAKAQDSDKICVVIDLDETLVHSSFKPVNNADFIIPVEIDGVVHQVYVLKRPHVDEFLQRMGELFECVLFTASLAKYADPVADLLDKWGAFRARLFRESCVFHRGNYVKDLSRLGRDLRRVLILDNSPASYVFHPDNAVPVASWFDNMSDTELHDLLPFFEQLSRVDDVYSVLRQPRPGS
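Test system – truncated SCP-1 phosphatase (76-261aa) · Reagent – Phosphorylated 17-residue peptide substrate · Incubation – 45 min room-temperature reaction, 5 min colour, 30 min stabiliser · Detection – colorimetric phosphate reagent with accelerator and stabiliser, absorbance at 630 nm · Measure – % inhibition at 20 µM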
DNMT1 inh = inhibitors of human DNMT1. inhibition (reported as % activation of signal), % at 10 µM. DNMT1 molecular beacon, Hinp1I cleavage, fluorescence. AID 588458. actives 0.83% (n = 360,000); in the data active = inhibition above about 50%
STEP block = blocks human striatal-enriched tyrosine phosphatase. recombinant STEP, OMFP fluorogenic substrate, fluorescence. inhibition, % at 20 µM. actives 0.25% (n = 360,000);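 active = inhibition at 20 µM, scaled per plate between control wells, above about 37%, limit read from the data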
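System: isolated STEP enzyme; schedule: 20 min enzyme reaction at room temperature, protected from light; medium: Bis-Tris buffer pH 6.0, 2.5 mM DTT, 0.005% Tween 20; signal: fluorescence, 480/540 nm; dosing: single compound dose of 20 µM, 1% DMSO final; also added: OMFP substrate, 25 µM final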
Rpn11 inh = Rpn11 (human) deubiquitinase inhibition | AID 588493 | O00487 | inhibition, % at 20 µM | human 26S proteasome, Ub4-pepOG fluorescence polarization; 20S core pre-blocked with epoxomicin | actives 0.59% (n = 360,000);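 active = inhibition at 20 µM, scaled to each plate's controls, above about 33%, limit read from the data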
LMPTP block = blocks human LMPTP phosphatase. AID 651560. actives 0.22% (n = 360,000). recombinant LMPTP-A, OMFP fluorogenic substrate, fluorescence intensity. inhibition, % at 20 µM. P24666;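 active = compounds that cut the enzyme signal by at least half of the control window in the single-dose screen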
Target sequence (P24666 whole entry, looked up): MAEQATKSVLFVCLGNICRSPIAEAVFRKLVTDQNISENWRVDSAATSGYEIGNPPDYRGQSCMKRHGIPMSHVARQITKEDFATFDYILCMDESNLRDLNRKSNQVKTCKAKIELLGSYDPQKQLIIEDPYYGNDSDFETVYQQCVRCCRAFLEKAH
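Test system: LMPTP-A phosphatase enzyme. Amount: LMPTP-A at 0.625 nM final in the reaction. Reagent: OMFP substrate, 400 µM final. Times: 50 min at room temperature. Signal: endpoint fluorescence intensity from OMFP dephosphorylation. Read-out basis: % inhibition. Benchmarks: no-enzyme and uninhibited controls.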
SUMO1 PPI mod = modulators of human SUMO1-mediated protein-protein interactions; P63165; SUMO1 binding to a labelled peptide, TR-FRET, 1 h; inhibition, % at 20 µM; actives 0.33% (n = 360,000); AID 602429; in the data active = inhibition above about 37%
Target sequence (P63165 whole entry, looked up): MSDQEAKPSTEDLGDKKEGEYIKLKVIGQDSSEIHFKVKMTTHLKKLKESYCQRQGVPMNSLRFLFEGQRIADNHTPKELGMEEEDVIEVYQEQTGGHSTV
Scp1 confirm = Scp-1 (human) inhibition, single-dose confirmed; AID 540281; inhibition, % at 20 µM; recombinant SCP-1 catalytic domain, phosphate release, malachite green absorbance; actives 61% (n = 2,500); shares compounds with Scp1 inh
MG interference = interferes with malachite green readout, flagging false Scp-1 hits; AID 540313; apparent inhibition (interference), % at 20 µM; shares compounds with Scp1 inh; 2,500 tested, under 10 active; Colorimetric interference counterscreen, malachite green absorbance 630 nm;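 note: compounds added after enzyme reaction finished so only phosphate colour detection is probed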
Scp-1 Tm shift = Scp-1 (human) binding by thermal shift; shares compounds with Scp1 inh; Recombinant SCP1, Sypro Orange thermal shift Tm; thermal shift relative to vanadate control, % at 40 µM; actives 25% (n = 1,500);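 active = substances whose mean melting-temperature shift, as a percentage of the reference inhibitor's shift, reaches about 5.3%, limit read from the data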
A number is an active result; 0 = inactive; - = no result given. An excerpt weighted towards active compounds, which were near 2.3% of everything screened.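 Rule for the calls, unless noted: active = inhibition of at least 30% at 20 µM; inactive = the rest.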

SMILES	Scp1 inh	DNMT1 inh	STEP block	Rpn11 inh	LMPTP block	SUMO1 PPI mod	Scp1 confirm	MG interference	Scp-1 Tm shift
CCCCn1c(-c2ccco2)nc2oc3ccccc3c(=O)c2c1=O	62	0	0	0	0	0	0	0	-
COc1ccc(/C=C/C(=O)NC(CCSC)C(=O)O)cc1 (configuration not stated)	0	0	0	0	0	0	-	-	-
COc1ccccc1NC(=O)Cn1c(O)c(N=NC(=O)c2ccccc2O)c2ccccc21	94	0	55	0	60	0	90	0	0
O=C(Nc1ccccn1)c1cccc(S(=O)(=O)N2CCCC2)c1	0	0	0	0	0	0	-	-	-
Cc1noc(C)c1C(=O)Nc1nnc(-c2ccccc2)s1	67	0	0	0	0	0	0	0	-
COc1ccc(CCN2CC(C(=O)OC(C)C(=O)Nc3cccc(Cl)c3)CC2=O)cc1OC (configuration not stated)	0	0	0	0	0	0	0	0	-
C[C@@H]1CN([C@@H](C)CO)C(=O)c2cccc(NS(C)(=O)=O)c2O[C@H]1CN(C)Cc1ccc(Oc2ccccc2)cc1	0	0	0	0	0	0	-	-	-
S=c1[nH]nc(COc2ccccc2)n1-c1ccc(Cl)cc1	50.6	0	0	0	0	0	0	0	-
CC(=O)Nc1ccc(C(=O)CN2C(=O)CSC2=O)cc1	0	0	0	0	0	0	-	-	-
CCCCCCCCN1[C@@H](CC(=O)O)c2ccc(C(F)(F)F)cc2S1(=O)=O	0	0	0	0	0	0	-	-	-
O=C(CSc1nc(-c2ccccc2)nc2ccc(F)cc12)Nc1ccc(C(=O)O)cc1	61	0	0	0	62	0	53	0	0
Cn1c(C(C(=O)NCC2CCCO2)N(C(=O)Cn2nnc3ccccc32)C2CCCCC2)nc2ccccc21 (configuration not stated)	68.0	0	0	0	0	0	0	0	-
COc1ccc(Nc2nnc(-c3ccncc3)s2)cc1Cl	94	69	61	-	64	93	68	0	0
Cc1ccc(Cl)cc1NC(=O)CSc1sc2c(O)cc(=O)[nH]c2c1C#N	56	0	0	0	0	0	62	0	16
O=C(CCCc1nc(-c2ccccc2)no1)NCc1cccnc1	70.3	0	0	0	0	0	0	0	-
O=C(O)c1cc(N2C(=O)C=CC2=O)cc(N2C(=O)C=CC2=O)c1	82	82	0	0	0	50	50	0	0
CC(=O)Nc1ccc(NC(=O)CCS(=O)(=O)c2ccc3c(c2)oc(=O)n3C)cc1	0	0	0	0	0	0	-	-	-
OCc1cn(-c2ccccc2)nc1-c1ccc(-c2nn(-c3ccccc3)cc2CO)cc1	0	0	0	0	0	0	-	-	-
N#C/C(=C\c1ccc(OCc2ccc(C(=O)O)cc2)cc1)C(=O)NCc1ccccc1	91	0	0	0	0	0	81	0	0
COc1ccc(Cl)cc1NC(=O)NCCN1CCNC1=O	0	0	0	0	0	0	0	0	-
N=C1S/C(=C\c2ccco2)C(=O)N1c1ccc2c(c1)OCO2	79	0	0	0	0	0	46	0	0
O=C(NS(=O)(=O)Nc1ccccn1)c1c[nH]c2ccccc12	0	0	0	0	0	0	-	-	-
O=C(CN1C(=O)/C(=C2/SC(=S)N(CCS(=O)(=O)O)C2=O)c2ccccc21)Nc1cccc(Br)c1	81.5	0	86.9	0	0	0	81.1	0	15.8
Cc1ccc(S(=O)(=O)OCC(=O)Nc2ccc(C(=O)O)c(O)c2)cc1	64.1	0	0	0	0	0	48.2	0	7.6
Cc1ccc2[nH]c(O)c(N=Nc3nc4ccccc4s3)c2c1	0	0	0	0	0	0	-	-	-
SMILES	Scp1 inh	DNMT1 inh	STEP block	Rpn11 inh	LMPTP block	SUMO1 PPI mod	Scp1 confirm	MG interference	Scp-1 Tm shift
COc1ccc(C(=O)N/N=C/c2ccc(OC)c(CN3CCCc4ccccc43)c2)cc1	56	0	0	0	0	0	0	0	-
Cc1nnc(NC(=O)CCSCCC(=O)Nc2nnc(C)s2)s1	81.7	0	0	0	0	0	74.3	0	0
O=C(Cn1cc(COc2ccc(C(=O)c3ccccc3)cc2)nn1)c1ccc(O)cc1	0	0	0	0	0	0	-	-	-
Cn1c(NCCCO)nc2c1c(=O)n(Cc1ccccc1F)c(=O)n2C	0	0	0	0	0	0	-	-	-
COc1cccc(CNC(=O)CSc2nnc3c(n2)[nH]c2ccc(C)cc23)c1	0	0	0	0	0	0	-	-	-
C=C(C)C(=O)Nc1cccc(C2=NOC3(C2)C[C@H](C(N)=O)N(C(=O)/C=C/C)C3)c1 (some centres not stated)	66	99	0	0	0	60	57	0	0
CCCNC(=O)N[C@H]1C=C[C@H](CC(=O)NC2CCCCC2)O[C@@H]1CO	-	-	-	-	0	0	-	-	-
Cc1cc(=O)oc2cc(OCC(=O)N3c4ccccc4NC(=O)C3(C)C)ccc12	61.6	0	0	0	0	0	42.1	0	0
O=C(Nc1ccc(F)c(Cl)c1)c1cc(C2CCCCN2C(=O)c2cccs2)on1 (configuration not stated)	-	0	0	0	0	0	-	-	-
Cc1cn(CC(=O)N[C@H](C)c2cccc3ccccc23)c(=O)[nH]c1=O	0	0	0	0	0	0	0	0	-
CC(NC(=O)COC(=O)/C(=C/c1cccs1)c1cccs1)c1ccccc1 (configuration not stated)	0	0	0	0	0	0	-	-	-
CCOC(=O)CC1(C)OCC(C[N+]2(C)CCCCC2)O1 (configuration not stated)	93.3	0	0	0	0	0	93.1	0	0
CC[C@]12c3[nH]c4cc(-c5ccco5)ccc4c3CCN1C(=O)[C@@H](CC(=O)NC/C=C(\C)CCC=C(C)C)C[C@@H]2C(=O)N1CCN(C(=O)C2CC2)CC1	0	0	0	0	0	0	-	-	-
CC(=O)OCC1OC(n2c3c(cc(C#N)c2=S)CCCC3)C(OC(C)=O)C(OC(C)=O)C1OC(C)=O (configuration not stated)	0	0	0	0	0	0	-	-	-
Cc1cc(C)n2nc(C(=O)NNC(=O)c3ccccc3)nc2n1	0	0	0	0	0	0	-	-	-
CCOC(=O)C1=C(C)N=c2s/c(=C\c3ccc(OCC(=O)O)cc3)c(=O)n2C1c1ccccc1OC (configuration not stated)	0	0	0	0	0	0	-	-	-
CCCn1cnc2c(sc3nc4c(cc32)CSC(C)(C)C4)c1=O	0	0	0	0	0	0	-	-	-
CC[N+](CC)(CC)CC(=O)Nc1ccc(SC(F)F)cc1	60	0	0	0	0	0	0	0	-
O=C(COC(=O)c1ccccc1NCCO)Nc1cccc(S(=O)(=O)NC2=NCCCCC2)c1	58	0	0	0	0	0	48	0	0
CCCCOc1ccc(C(=O)NCC(=O)NNC(=O)c2ccco2)cc1	0	0	0	0	0	0	-	-	-
